ChEMBL document CHEMBL4038304, “Chiral Indolylarylsulfone Non-Nucleoside Reverse Transcriptase Inhibitors as New Potent and Broad Spectrum Anti-HIV-1 Agents” (J Med Chem, 2017)

Tests used:
[1] = system: Human immunodeficiency virus 1; assay: Antiviral activity against HIV1 NL4-3 infected in human […] cells assessed as protection against virus-induced cytopathic effect measured on day 5 post infection by MTT assay; type: functional, cell-based; details: Human immunodeficiency virus 1, NL4-3, 120 h
How it was run: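 Values are means of two to three independent experiments, each run in triplicate. The lowest detectable concentration is reported where activity fell below the assay limit.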

[2] = Selectivity index, ratio of CC50 for human MT4 cells to EC50 for HIV1 NL4-3 infected in human MT4 cells; type: toxicity, cell-based; details: read-out: Ratio CC50/EC50
How it was run: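 SI computed as CC50/EC50, using the MTT-based CC50 in uninfected MT-4 cells and the MTT-based EC50 against HIV-1 NL4-3-induced cell death in MT-4 cells. Experiments were run in triplicate, two to three times.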

[3] = system: Human immunodeficiency virus 1; assay: Ratio of EC50 for HIV-1 harboring reverse transcriptase K103N mutant infected in human MT4 cells to EC50 for HIV1 NL4-3 infected in human MT4 cells; type: functional
How it was run: (§1)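 Fold change calculated as EC50 against the stated resistant mutant HIV-1 strain divided by EC50 against wild-type NL4-3. Both EC50s come from MTT read-out of virus-induced death in MT-4 cells, mean of two to three independent experiments each in triplicate.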

[4] = system: Human immunodeficiency virus 1; assay: Antiviral activity against HIV1 harboring reverse transcriptase Y181C mutant infected in human […] cells assessed as protection against virus-induced cytopathic effect measured on day 5 post infection by MTT assay; type: functional, cell-based; details: Human immunodeficiency virus 1, 120 h
[5] = system: Human immunodeficiency virus 1; assay: Antiviral activity against HIV1 harboring reverse transcriptase K103N mutant infected in human […] cells assessed as protection against virus-induced cytopathic effect measured on day 5 post infection by MTT assay; type: functional, cell-based; details: Human immunodeficiency virus 1, 120 h
[6] = Cytotoxicity against human MT4 cells assessed as cell viability by MTT assay; type: cell-based
How it was run: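 Uninfected MT-4 cells scored for viability by MTT. […] Values are means of two to three independent experiments, each run in triplicate.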

[7] = system: Human immunodeficiency virus 1; assay: Ratio of EC50 for HIV-1 harboring reverse transcriptase K103N/[…] double mutant infected in human MT4 cells to EC50 for HIV1 NL4-3 infected in human MT4 cells; type: functional; how it was run: as §1
[8] = system: Human immunodeficiency virus 1; assay: Antiviral activity against HIV1 harboring reverse transcriptase K103N /[…] double mutant infected in human […] cells assessed as protection against virus-induced cytopathic effect measured on day 5 post infection by MTT assay; type: functional, cell-based; details: Human immunodeficiency virus 1, 120 h
[9] = system: Human immunodeficiency virus 1; assay: Ratio of EC50 for HIV-1 harboring reverse transcriptase Y181C mutant infected in human MT4 cells to EC50 for HIV1 NL4-3 infected in human MT4 cells; type: functional; how it was run: as §1
[10] = system: Human immunodeficiency virus 1; assay: Ratio of EC50 for HIV-1 harboring reverse transcriptase Y188L mutant infected in human MT4 cells to EC50 for HIV1 NL4-3 infected in human MT4 cells; type: functional; how it was run: as §1
[11] = system: Human immunodeficiency virus 1; assay: Antiviral activity against HIV1 harboring reverse transcriptase Y188L mutant infected in human […] cells assessed as protection against virus-induced cytopathic effect measured on day 5 post infection by MTT assay; type: functional, cell-based; details: Human immunodeficiency virus 1, 120 h

SMILES | EC50 [1] | selectivity ratio [2] | Ratio EC50 [3] | EC50 [4] | EC50 [5] | CC50 [6] | Ratio EC50 [7] | EC50 [8] | Ratio EC50 [9] | Ratio EC50 [10] | EC50 [11]
Cc1cc(C)cc(S(=O)(=O)c2c(C(=O)NC(C)C(=O)NCCc3cccs3)[nH]c3ccc(Cl)cc23)c1 (racemic) | 0.0006 µM | 52800 | 30 | 0.129 µM | 0.018 µM | 9.5 µM | >16336 | > 9.8 µM | 215 | >16336 | > 9.8 µM
Cc1cc(C)cc(S(=O)(=O)c2c(C(=O)NC(C)C(=O)NCc3ccncn3)[nH]c3ccc(Cl)cc23)c1 (racemic) | 0.0006 µM | > 46800 | 1 | 0.0006 µM | 0.0006 µM | 28.1 µM | >1330 | 0.798 µM | 1 | >1267 | 0.76 µM
Cc1cc(C)cc(S(=O)(=O)c2c(C(=O)NC(C)C(=O)NC(C)c3ccccc3)[nH]c3ccc(Cl)cc23)c1 (racemic) | 0.0006 µM | > 36900 | 3.2 | 0.167 µM | 0.0019 µM | 21.7 µM | 42149 | 24.9 µM | 283 | 6427 | 3.79 µM
Cc1cc(C)cc(S(=O)(=O)c2c(C(=O)NCC(=O)N[C@@H](C)c3ccncc3)[nH]c3ccc(Cl)cc23)c1 | 0.0007 µM |  |  | 0.0025 µM | 0.438 µM |  |  | 4.63 µM |  |  | 3.05 µM
Cc1cc(C)cc(S(=O)(=O)c2c(C(=O)NCC(=O)NC(C)c3ccccc3)[nH]c3ccc(Cl)cc23)c1 (racemic) | 0.0006 µM | > 49000 | 350 | 0.076 µM | 0.21 µM | 29.4 µM | >48978 | > 29.4 µM | 127 | 2703 | 1.62 µM
Cc1cc(C)cc(S(=O)(=O)c2c(C(=O)NC(C)C(=O)NCc3ccco3)[nH]c3ccc(Cl)cc23)c1 (racemic) | 0.0006 µM | > 40400 | 3 | 0.027 µM | 0.0019 µM | 24.2 µM | >7521 | 4.51 µM | 45 | 4053 | 2.43 µM
Cc1cc(C)cc(S(=O)(=O)c2c(C(=O)NCC(=O)NCc3ccncc3)[nH]c3ccc(Cl)cc23)c1 | 0.0002 µM | > 245000 |  | 0.02 µM | 0.19 µM | > 48.9 µM | 30430 | 6.09 µM | 100 |  | 1.4 µM
Cc1cc(C)cc(S(=O)(=O)c2c(C(=O)NCC(=O)NC(C)c3ccccc3F)[nH]c3ccc(Cl)cc23)c1 (racemic) | 0.0006 µM | > 38300 | 552 | 0.013 µM | 0.387 µM | > 23 µM | >38345 | > 23 µM | 19 | 6118 | 3.67 µM
Cc1ccnc2c1NC(=O)c1cccnc1N2C1CC1 [NEVIRAPINE] | 0.112 µM |  |  | > 3.76 µM | > 3.76 µM | > 18.8 µM |  | > 3.76 µM |  |  | > 3.76 µM
Cc1cc(C)cc(S(=O)(=O)c2c(C(=O)NCc3n[nH]c4ccccc34)[nH]c3ccc(Cl)cc23)c1 | 0.0006 µM | > 84500 | 1 | 0.0006 µM | 0.0006 µM | > 50.7 µM | 913 | 0.548 µM | 1 | 237 | 0.142 µM
Cc1cc(C)cc(S(=O)(=O)c2c(C(=O)NCC(=O)NCc3ccccc3F)[nH]c3ccc(Cl)cc23)c1 | 0.0006 µM | > 78900 | 1894 | 0.0013 µM | 1.33 µM | > 47.3 µM | >72248 | > 47.3 µM | 1.9 | 10258 | 6.16 µM
Cc1cc(C)cc(S(=O)(=O)c2c(C(=O)NC(C)c3ccco3)[nH]c3ccc(Cl)cc23)c1 (racemic) | 0.0007 µM | > 78200 | 155 | 0.022 µM | 0.109 µM | > 54.7 µM | 17195 | 12 µM | 31 | 500 | 0.35 µM
Cc1cn([C@H]2C[C@H](N=[N+]=[N-])[C@@H](CO)O2)c(=O)[nH]c1=O [ZIDOVUDINE] | 0.0037 µM | > 8270 | 4.3 | 0.006 µM | 0.016 µM | > 30.6 µM |  | 0.016 µM | 1.6 | 8.9 | 0.033 µM
Cc1cc(C)cc(S(=O)(=O)c2c(C(=O)NCC(=O)N[C@H](C)c3ccncc3)[nH]c3ccc(Cl)cc23)c1 | 0.0007 µM |  |  | 0.00571 µM | 0.152 µM |  |  | 12.2 µM |  |  | 3.27 µM
COc1cccc(F)c1CNC(=O)c1[nH]c2ccc(Cl)cc2c1S(=O)(=O)c1cc(C)cc(C)c1 | 0.0006 µM | > 83200 | 1 | 0.399 µM | 0.0006 µM | > 49.9 µM | 46243 | 27.7 µM | 665 |  | 
Cc1cc(C)cc(S(=O)(=O)c2c(C(=O)NC(C)c3cc(F)cc(F)c3)[nH]c3ccc(Cl)cc23)c1 (racemic) | 0.0006 µM | > 82800 | 2 | 0.716 µM | 0.0012 µM | > 49.7 µM | >82843 | > 49.7 µM | 1198 |  | 
Cc1cc(C)cc(S(=O)(=O)c2c(C(=O)Nc3cc(C#N)ccn3)[nH]c3ccc(Cl)cc23)c1 | 0.0006 µM | > 89600 | 1 | 0.0022 µM | 0.0006 µM | > 53.8 µM | >89622 | > 53.8 µM | 3.7 |  | 
Cc1cc(C)cc(S(=O)(=O)c2c(C(=O)NC(C)C(=O)NC(C)c3ccncc3)[nH]c3ccc(Cl)cc23)c1 (racemic) | 0.0006 µM | > 36500 | 12 | 0.167 µM | 0.0074 µM | 21.9 µM | >60805 | > 36.5 µM | 278 | 21488 | 12.9 µM
Cc1cc(C)cc(S(=O)(=O)c2c(C(=O)NCC(=O)NCCc3cccs3)[nH]c3ccc(Cl)cc23)c1 | 0.0038 µM | 9480 | 352 | 0.321 µM | 1.34 µM | 35.7 µM | >941 | > 3.58 µM | 84 | >941 | > 3.58 µM
Cc1cc(C)cc(S(=O)(=O)c2c(C(=O)NC(C)C(=O)NCCn3c(C)cnc3[N+](=O)[O-])[nH]c3ccc(Cl)cc23)c1 (racemic) | 0.0002 µM | 94200 | 850 | 0.17 µM | 0.17 µM | 16 µM | 26405 | 5.28 µM | 850 | 23850 | 4.77 µM
Cc1cc(C)cc(S(=O)(=O)c2c(C(=O)NC(CF)c3ccccc3)[nH]c3ccc(Cl)cc23)c1 (racemic) | 0.0007 µM | > 70300 | 1 | 0.082 µM | 0.0007 µM | 49.2 µM | 39030 | 27.3 µM | 117 |  | 
Cc1cc(C)cc(S(=O)(=O)c2c(C(=O)NC(c3ccc(Cl)cc3)C3CC3)[nH]c3ccc(Cl)cc23)c1 (racemic) | 0.133 µM | > 359 |  |  |  | > 47.4 µM |  |  |  |  | 
Cc1cc(C)cc(S(=O)(=O)c2c(C(=O)NCc3cccc(F)c3F)[nH]c3ccc(Cl)cc23)c1 | 0.0007 µM | > 73000 | 1 | 0.002 µM | 0.0007 µM | > 51.1 µM | >73046 | > 51.1 µM | 2.9 |  | 
